Data taken from ChEMBL document CHEMBL1124844, “Synthesis and biological activities of novel 5-(2-acylethynyl)uracils” (J Med Chem, 1990).

Legend:
[1] = Effect on the survival of mice bearing ascites tumor in extremes treated at the dose of 30 mg/kg; assay type: functional, Mus musculus
Method in brief: (§1)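 EAC-bearing Swiss mice given ip compound in saline/10% propylene glycol, single dose or daily for 7 days, starting 24 h after ip inoculation of 1 × 10⁶ cells. Five mice per dose; vehicle controls. Value is the range (shortest to longest) of survival days in the treated group.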

[2] = Effect on the survival of mice bearing ascites tumor in percent controls at the dose of 210 mg/kg; assay type: functional, Mus musculus
Method in brief: (§2)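 Swiss mice inoculated ip with 1 × 10⁶ EAC cells, then treated ip with compound in saline/10% propylene glycol, single dose or 7 daily doses, starting 24 h later. Five mice per dose; vehicle controls. Treated median survival time expressed as percent of control; >125 counted active.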

[3] = Percent inhibition of ascites cell at the dose of 20 mg/kg; assay type: functional; conditions: Mus musculus
Method in brief: (§3)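 EAC cells drawn from Swiss mouse bearing a 10–20 day tumor, diluted and counted; Swiss mice (18–20 g) inoculated ip with 1 × 10⁶ cells in 0.2 mL on day 0. Dosing ip once daily on days 1–7, in normal saline with 10% propylene glycol; controls given vehicle. Five animals per dose group. Tumor cell counts and ascitic fluid weight compared, treated (T) vs control (C).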

[4] = Effect on the survival of mice bearing ascites tumor in extremes treated at the dose of 20 mg/kg; assay type: functional, Mus musculus; method in brief: as §1
[5] = Effect on the survival of mice bearing ascites tumor in percent controls at the dose of 140 mg/kg; assay type: functional, Mus musculus; method in brief: as §2
[6] = Drug evaluation at the dose of 20 mg/kg by counting the average ascites cells number; 100/123; assay type: functional, Mus musculus; method in brief: as §3
[7] = Effect on the survival of mice bearing ascites tumor in percent controls at the dose of 20 mg/kg; assay type: functional, Mus musculus; method in brief: as §2
[8] = system: L1210; assay: (§4) Effect on L1210/0 cells in culture; assay type: functional, cell-based; conditions: Mus musculus
Method in brief: (§5)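 Murine L1210/0 leukemia and human CCRF-CEM lymphoblastoid cells incubated at 37 °C for 48 h over a range of compound concentrations. Growth inhibition read as IC50 (μM).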

[9] = system: CCRF-CEM; assay: Effect on CCRF-CEM cells (human lymphoblastoid cells) in culture; assay type: functional, cell-based; method in brief: as §5
[10] = Effect on the survival of mice bearing ascites tumor in percent controls at the dose of 30 mg/kg; assay type: functional, Mus musculus; method in brief: as §2
[11] = Drug evaluation at the dose of 20 mg/kg by calculating fluid weight; 2/2.5; assay type: functional, Mus musculus; method in brief: as §3
[12] = Percent inhibition of ascitic fluid at the dose of 20 mg/kg; assay type: functional; conditions: Mus musculus; method in brief: as §3
[13] = Effect on the survival of mice bearing ascites tumor at the dose of 20 mg/kg; assay type: functional, Mus musculus
Method in brief: (§6)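 Swiss mice (18–20 g) inoculated ip on day 0 with 1 × 10⁶ EAC cells drawn from a 10–20 day donor tumor. Compounds homogenized in normal saline with 10% propylene glycol and given ip starting 24 h later, as single dose or daily for 7 days. Five mice per dose; vehicle-only controls. Survival read as median survival time (days).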

[14] = Effect on the survival of mice bearing ascites tumor in extremes treated at the dose of 140 mg/kg; assay type: functional, Mus musculus; method in brief: as §1
[15] = Effect on the survival of mice bearing ascites tumor at the dose of 140 mg/kg; assay type: functional, Mus musculus; method in brief: as §6
[16] = Effect on the survival of mice bearing ascites tumor at the dose of 210 mg/kg; assay type: functional, Mus musculus; method in brief: as §6
[17] = Effect on the survival of mice bearing ascites tumor in extremes treated at the dose of 210 mg/kg; assay type: functional, Mus musculus; method in brief: as §1
[18] = Effect on the survival of mice bearing ascites tumor at the dose of 30 mg/kg; assay type: functional, Mus musculus; method in brief: as §6
[19] = Drug evaluation at the dose of 20 mg/kg by counting the average ascites cells number; 59/165; assay type: functional, Mus musculus; method in brief: as §3
[20] = system: CCRF-CEM; assay: (§7) Effect on CCRF-CEM cells in culture; assay type: functional, cell-based; conditions: Homo sapiens
Method in brief: (§8)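 CCRF-CEM human lymphoblastoid or L1210/0 mouse leukemia cells incubated with a range of compound concentrations at 37 °C for 48 h; IC50 (μM) taken from cell growth.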

[21] = system: L1210; assay: as §4; assay type: functional, cell-based; conditions: Mus musculus; method in brief: as §8; remark: listed apart in the source
[22] = Drug evaluation at the dose of 20 mg/kg by calculating fluid weight; 0.8/2; assay type: functional, Mus musculus; method in brief: as §3
[23] = Drug evaluation at the dose of 20 mg/kg by counting the average ascites cells number; 35/150; assay type: functional, Mus musculus; method in brief: as §3
[24] = system: CCRF-CEM; assay: as §7; assay type: functional, cell-based; conditions: Homo sapiens; method in brief: as §5; remark: listed apart in the source
[25] = Effect on the survival of mice bearing ascites tumor in percent controls at the dose of 10 mg/kg; assay type: functional, Mus musculus; method in brief: as §2
[26] = Effect on the survival of mice bearing ascites tumor in extremes treated at the dose of 10 mg/kg; assay type: functional, Mus musculus; method in brief: as §1
[27] = Effect on the survival of mice bearing ascites tumor in extremes treated at the dose of 70 mg/kg; assay type: functional, Mus musculus; method in brief: as §1
[28] = system: L1210; assay: Effect on L1210/0 cells (mouse leukemia cells) in culture
[29] = Effect on the survival of mice bearing ascites tumor at the dose of 70 mg/kg; assay type: functional, Mus musculus; method in brief: as §6
[30] = Effect on the survival of mice bearing ascites tumor in percent controls at the dose of 70 mg/kg; assay type: functional, Mus musculus; method in brief: as §2
[31] = Effect on the survival of mice bearing ascites tumor at the dose of 10 mg/kg; assay type: functional, Mus musculus; method in brief: as §6

COc1ccc(C(=O)C#Cc2cnc(O)nc2O)cc1
Extremes treated [1]: 13
Controls [2]: 127%
inhibition in vivo at 20 mg/kg [3]: 19.1%
Extremes treated [4]: 19
Controls [5]: 127%
T/C [6]: 0.813
Controls [7]: 164%
IC50 [8]: 2000 nM
IC50 [9]: 2300 nM
Controls [10]: 109%
T/C [11]: 0.8
inhibition in vivo at 20 mg/kg [12]: 20%
Survival treated [13]: 18
Extremes treated [14]: 15
Survival treated [15]: 14
Survival treated [16]: 14
Extremes treated [17]: 16
Survival treated [18]: 12

O=C(C#Cc1cnc(O)nc1O)c1ccccc1Cl
Extremes treated [1]: 20
Controls [2]: 204%
T/C [19]: 0.358
inhibition in vivo at 20 mg/kg [3]: 64.2%
Extremes treated [4]: 17
Controls [5]: 127%
Controls [7]: 127%
IC50 [8]: 2000 nM
IC50 [9]: 2200 nM
Controls [10]: 142%
inhibition in vivo at 20 mg/kg [12]: 37.5%
Survival treated [13]: 16.5
Extremes treated [14]: 18
Survival treated [15]: 16.5
Survival treated [16]: 26.5
Extremes treated [17]: 27
Survival treated [18]: 18.5

O=c1[nH]cc(F)c(=O)[nH]1 [FLUOROURACIL]
Extremes treated [4]: 45
Controls [5]: 92%
Controls [7]: 342%
IC50 [20]: 2000 nM
Survival treated [13]: 41
Extremes treated [14]: 14
IC50 [21]: 300 nM
Survival treated [15]: 11

O=C(C#Cc1cnc(O)nc1O)c1ccccc1
Extremes treated [1]: 18
Controls [2]: 165%
inhibition in vivo at 20 mg/kg [3]: 76%
T/C [22]: 0.4
Extremes treated [4]: 23
Controls [5]: 281%
Controls [7]: 169%
IC50 [8]: 650 nM
T/C [23]: 0.233
Controls [10]: 134%
inhibition in vivo at 20 mg/kg [12]: 60%
Survival treated [13]: 22
Extremes treated [14]: 39
Survival treated [15]: 36.5
Survival treated [16]: 21.5
Extremes treated [17]: 22
Survival treated [18]: 17.5
IC50 [24]: 2000 nM

Cc1ccc(C(=O)C#Cc2cnc(O)nc2O)cc1
Controls [25]: 113%
Extremes treated [4]: 23
Controls [5]: 300%
Controls [7]: 178%
IC50 [9]: 2250 nM
Survival treated [13]: 20.5
Extremes treated [14]: 35
Extremes treated [26]: 14
Extremes treated [27]: 31
IC50 [28]: 1900 nM
Survival treated [15]: 34.5
Survival treated [29]: 30
Controls [30]: 260%
Survival treated [31]: 13
